How the values were obtained:
[1] = Drug metabolism in mouse liver microsomes assessed as glucuronidation of compound measured as compound remaining after 30 mins by LC/MS analysis; format: ADME; conditions: read-out: Stability
In short: (§1)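 Liver microsomes (mouse or rat), 0.5 mg protein/mL, incubated at 37 °C with UDPGA (2 mM) as cofactor for glucuronidation. Parent compound remaining was quantified after 30 and 60 min and expressed as % remaining.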

[2] = Drug metabolism in mouse liver microsomes assessed as glucuronidation of compound measured as compound remaining after 60 mins by LC/MS analysis; format: ADME; conditions: read-out: Stability; in short: as §1
[3] = Drug metabolism in human liver microsomes assessed as glucuronidation of compound measured as compound remaining after 30 mins by LC/MS analysis; format: ADME; conditions: read-out: Stability
In short: (§2)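 Human liver microsomes (0.5 mg protein/mL) incubated with compound at 37 °C in the presence of UDPGA (2 mM), with a UDPGA-free control incubation. Remaining parent compound quantified after 30 and 60 min and expressed as % remaining.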

[4] = Drug metabolism in rat liver microsomes assessed as glucuronidation of compound measured as compound remaining after 30 mins by LC/MS analysis; format: ADME; conditions: read-out: Stability; in short: as §1
[5] = Drug metabolism in human liver microsomes assessed as glucuronidation of compound measured as compound remaining after 60 mins by LC/MS analysis; format: ADME; conditions: read-out: Stability; in short: as §2
[6] = Plasma clearance in CD1 mouse at 30 mg/kg, po and 10 mg/kg, iv; format: ADME, organism-based
[7] = Drug metabolism in rat liver microsomes assessed as glucuronidation of compound measured as compound remaining after 60 mins by LC/MS analysis; format: ADME; conditions: read-out: Stability; in short: as §1
[8] = Oral bioavailability in CD1 mouse at 30 mg/kg; format: ADME, organism-based; conditions: in vivo
D-amino-acid oxidase = D-amino-acid oxidase (Homo sapiens, UniProt P14920); experiment: Inhibition of human D-amino acid oxidase
Sequence of D-amino-acid oxidase (P14920 whole entry): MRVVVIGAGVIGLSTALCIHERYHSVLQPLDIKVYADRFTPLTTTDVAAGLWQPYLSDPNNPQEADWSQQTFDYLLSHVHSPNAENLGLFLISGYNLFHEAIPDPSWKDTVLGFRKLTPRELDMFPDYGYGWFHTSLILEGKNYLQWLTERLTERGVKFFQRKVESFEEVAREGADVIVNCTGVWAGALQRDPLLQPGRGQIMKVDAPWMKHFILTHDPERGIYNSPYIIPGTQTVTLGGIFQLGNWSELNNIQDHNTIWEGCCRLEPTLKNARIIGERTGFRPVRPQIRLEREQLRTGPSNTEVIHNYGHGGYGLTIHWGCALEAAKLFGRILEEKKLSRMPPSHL

remaining at 0.5 h [1]	remaining at 1 h [2]	SMILES	further results
< 1%	< 1%	O=c1[nH]c2ccccc2cc1O	
< 1%	< 1%	O=c1[nH]c2c(F)cc(F)cc2n1O	
5%	3%	O=c1[nH]cc(CCc2ccccc2)cc1O	
77%	59%	O=c1[nH]nc(CCc2cc(F)cc(F)c2)cc1O	remaining at 0.5 h [3]: 81%; remaining at 0.5 h [4]: 69%; remaining at 1 h [5]: 62%; clearance [6]: 39 mL/min/kg; remaining at 1 h [7]: 51%; bioavailability [8]: 31%
20%	5%	O=c1cc(CSc2ccc(Cl)c(Cl)c2)occ1O	
103%	102%	O=C(O)c1cc(CCc2ccc(Cl)cc2)n[nH]1	IC50 (D-amino-acid oxidase): < 1000 nM
92%	78%	Cc1cc(C(=O)O)n[nH]1	
< 1%	< 1%	O=c1[nH]c2cc(F)ccc2cc1O	remaining at 0.5 h [4]: < 1%; remaining at 1 h [7]: < 1%
58%	33%	Oc1noc2cc(Cl)ccc12	
< 1%	< 1%	O=c1[nH]c2cccc(Cl)c2cc1O	remaining at 0.5 h [4]: < 1%; remaining at 1 h [7]: < 1%
98%	100%	O=C(O)c1cc2sccc2[nH]1	
< 1%	< 1%	O=c1oc2ccccc2cc1O [3-HYDROXYCOUMARIN]	
